KCNK3 block: human KCNK3 channel inhibitors, primary screen, CHO cells, FluxOR thallium flux, B-score; Potassium channel subfamily K member 3 (Homo sapiens), O14649; FluxOR fluorescence; stronger effect = lower value; B-score at 10 µM; 340,000 tested, 0.84% active;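 active = B-score under library mean minus 4 SD, starting fluorescence ratio at most library mean plus 5 SD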;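 also: more negative B-score means stronger inhibition of thallium flux through KCNK3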
Kir21 block: inhibitors of mouse Kir2.1 inward-rectifier potassium channel. Inward rectifier potassium channel 2 (Mus musculus), P35561. HEK293-Kir2.1, FluxOR thallium flux fluorescence; stronger effect = lower value. B-score at 10 µM. 310,000 tested, 0.85% active. AID 1672, 2009;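 active = fluorescence ratio B-score at or below minus 3 SD of library scores, with starting-brightness B-score within 2 SD, cut at about -4.2 in these data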;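 also: channel flux triggered by added potassium and thallium sulfate stimulus; B-score of peak minus minimum fluorescence over baseline after thallium stimulus; more negative B-score means stronger Kir2.1 block with less thallium influx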
KCNK9 block: KCNK9 potassium channel inhibitors, primary screen, HEK293 cells, thallium flux. B-score at 10 µM. FluxOR thallium flux fluorescence; stronger effect = lower value. 310,000 tested, 1.2% active. AID 488922, 2010. Potassium channel subfamily K member 9 (Homo sapiens), Q9NPC2;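 active = ratio B-score over 3 SD below the library mean, with starting fluorescence within 5 SD of its mean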;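 also: negative B-score means less thallium flux so channel inhibition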
KCNQ1 act: potentiators or activators of KCNQ1 channel, primary screen, cell-based, thallium flux, high-throughput | Potassium voltage-gated channel subfamily KQT member 1 (Homo sapiens), P51787 | CHO-K1 KCNQ1, thallium flux FluxOR fluorescence; stronger effect = higher value | B-score at 10 µM | 310,000 tested, 0.35% active | AID 2648, 2010;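 active = fluorescence ratio B-score, a plate-corrected score, at least three library SD, with initial intensity B-score within 5 SD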
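Assay system: stable KCNQ1 CHO-K1 line; medium: assay buffer, equal DMSO in all wells; timing: 90 min dye loading and 20 min compound exposure, both at room temperature; technique: kinetic FluxOR thallium fluorescence, 10-s 1-Hz baseline, 110-s post-stimulus read; read-out basis: B score of baseline-normalized fluorescence ratio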
KCNQ1 block: inhibitors of human KCNQ1 channel, primary screen, cell-based, thallium flux, high-throughput. Potassium voltage-gated channel subfamily KQT member 1 (Homo sapiens), P51787. CHO-K1 KCNQ1, FluxOR thallium flux fluorescence; stronger effect = higher value. B-score at 10 µM. 310,000 tested, 1.3% active. AID 2642, 2010;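 active = compounds whose thallium flux B-score, printed positive for inhibition, exceeds three library SD while starting fluorescence stays within three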;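 also: channel opened by potassium depolarization with thallium stimulus after 20 min compound exposure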
hERG rescue: hERG rescue from dofetilide block, primary screen, cell-based, CHO-hERG, FluxOR thallium flux, dofetilide IC70; dofetilide IC70 present; 310,000 tested, 0.51% active; activation (rescue from dofetilide block), less the hit threshold, % at 10 µM;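 active = activation above the mean of controls blocked by dofetilide plus 5 SD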;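 also: thallium influx through hERG after potassium depolarization seen as dye fluorescence rise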
KCNK9 inh conf: KCNK9 potassium channel inhibitors, confirmation, HEK293 cells, thallium flux, duplicate; shares compounds with KCNK9 block; AID 492992, 2010; 4,900 tested, 43% active; FluxOR thallium flux fluorescence; inhibition, % at 10 µM;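 active = thallium signal inhibited by more than 5 SD of the compound-free buffer control wells, on both duplicate plates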;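 also: 0% = assay buffer control wells without compound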
Kir21 sel: mouse Kir2.1 channel inhibition, confirmation, selectivity assay for KCNK9 modulator project, cell-based, HEK293, thallium flux; shares compounds with KCNK9 block; inhibition, % at 10 µM; Kir2.1 cells, FluxOR thallium flux fluorescence; 4,900 tested, 4% active;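 active = thallium signal drop more than 5 SD beyond the mean of the no-compound control wells, seen in both duplicate plates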;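 also: signal is fluorescence rise after thallium addition divided by baseline fluorescence; plate controls were assay buffer only for no effect and full block by chlorpromazine control for full effect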
HEK293 Tl ctr: thallium flux in non-induced HEK293 cells, confirmation, counter-screen for KCNK9 inhibitor project, cell-based, second counter screen, non-induced KCNK9-HEK293. AID 492997, 2010. FluxOR thallium flux. 4,900 tested, 40% active. inhibition, % at 10 µM. shares compounds with KCNK9 block;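 active = thallium signal drop beyond 5 SD of the untreated control mean, on both duplicate plates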;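 also: plate controls were buffer only IC0 wells for no effect and SID17386958 at its maximal inhibitory level for full effect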
An asterisk follows results filed as active; i = inactive; nt = not tested or not shown. Only some compounds are listed: those with a hit (about 3.8% of all), similar ones and a draw of the others.

SMILES	KCNK3 block	Kir21 block	KCNK9 block	KCNQ1 act	KCNQ1 block	hERG rescue	KCNK9 inh conf	Kir21 sel	HEK293 Tl ctr
CC(C)(C)C1CCC(OC(=O)CN2CCCCC2)CC1 (stereo not given)	i	1.09	i	i	i	-6.2	nt	nt	nt
CC(C)C[C@H]1C(=O)N2CCC[C@H]2[C@]2(O)O[C@](NC(=O)C3C=C4c5cccc6[nH]c(Br)c(c56)C[C@H]4N(C)C3)(C(C)C)C(=O)N12 (stereo not given in full)	i	1.44	i	i	7*	-8.6	i	i	i
Cc1cccc(CN2C(=O)[C@H]3Cc4c([nH]c5ccccc45)C(C)(C)N3C2=O)c1	i	-1	i	i	i	-19.1	i	i	i
O=C1c2ccccc2C(Nc2ccccc2)N1c1cccnc1 (stereo not given)	i	-0.24	i	i	i	-6.5	nt	nt	nt
O=C(NCc1cccc(Cl)c1)c1cccnc1	i	1	i	i	i	-9.8	nt	nt	nt
Cc1ccc(NC(=S)NNC(=O)c2cccc([N+](=O)[O-])c2)cc1Cl	i	0.79	i	i	8*	-14.4	i	i	i
CCCS(=O)(=O)N1CCC(C(=O)Oc2ccc(OC)cc2)CC1	i	0.35	i	i	i	-4.2	nt	nt	nt
Cc1ccc(NC(=O)c2cccs2)cc1	i	0.06	i	i	i	-2.7	nt	nt	nt
Cc1ccc(CSc2nc3ccccc3c(=O)[nH]2)cc1	i	-1.94	-9*	i	i	-12.7	i	i	29.0%*
COc1cccc(NC(=S)N/N=C2/CCCCc3ccccc32)c1	i	-0.28	i	15*	i	-9.0	i	i	i
c1ccc(OCCN2CCN(Cc3nc(-c4ccc5c(c4)OCO5)no3)CC2)cc1	i	-0.45	i	i	i	-6.0	i	i	i
Cn1cc(CN2CCCC(C(=O)c3cc(F)ccc3F)C2)c2ccccc21 (stereo not given)	i	0	i	i	i	-12.3	i	i	i
COc1ccc(S(=O)(=O)Nc2c(C)nc3nc(C)[nH]n3c2=O)cc1	i	0.9	i	i	i	-6.1	i	i	i
O=[N+]([O-])c1cccc2ccc(/C=C/c3ccc(F)cc3)nc12	i	0.58	-13.4*	i	i	-9.3	48.0%*	i	31.5%*
S=C(c1cn(Cc2ccc(Br)cc2)c2ccccc12)N1CCOCC1	i	-0.4	-10.3*	i	i	-15.9	34.5%*	i	39.5%*
CCOC(=O)C(C)Sc1nc2c(c(-c3cccs3)c1C#N)CCC2 (stereo not given)	i	0.34	i	i	i	0.5	i	i	i
COc1ccccc1CN1CCN(Cc2nc(Cc3ccccc3)no2)CC1	i	0.02	i	i	i	-9.6	i	i	i
O=C(Nc1ccccc1Cl)c1cccc(COc2cc(Cl)ccc2Cl)c1	i	-0.54	-10.9*	i	i	-3.9	30.0%*	i	i
Cc1ccc(C(=O)Nc2ccc(S(=O)(=O)Nc3ncccn3)cc2)cc1[N+](=O)[O-]	i	0	i	i	i	0.6	nt	nt	nt
Cc1c(Cl)c([N+](=O)[O-])nn1Cc1ccc(C(=O)N/N=C\c2cccc(Br)c2)o1	i	-0.36	-8.53*	i	i	-11.2	41.5%*	i	27.0%*
Cc1ccc(NC(=O)COC(=O)c2ccc(-n3cccn3)cc2)cc1C	i	nt	nt	nt	nt	nt	nt	nt	nt
Cc1ccc(C(=O)NCC(=O)NC23CC4CC(CC(C4)C2)C3)cc1	i	-0.08	i	i	i	-7.3	nt	nt	nt
CCn1c(COc2ccc(C)cc2)nnc1SCC(=O)C(C)(C)C	i	-2.74	i	i	i	-0.1	nt	nt	nt
CN(C)CCCNC(=O)/C(=C\c1ccc(-c2ccc(Br)cc2)o1)NC(=O)c1ccccc1	i	-1.86	i	i	i	-18.4	nt	nt	nt
O=[N+]([O-])c1cc(Cl)ccc1N1CCN(c2ccccc2O)CC1	i	2.03	-8.48*	i	i	-18.9	i	i	25.0%*
SMILES	KCNK3 block	Kir21 block	KCNK9 block	KCNQ1 act	KCNQ1 block	hERG rescue	KCNK9 inh conf	Kir21 sel	HEK293 Tl ctr
Cc1ccc(C)c(OCC(O)CN2CCN(CCN3C(=O)c4cccc5cccc(c45)C3=O)CC2)c1 (stereo not given)	i	-0.29	i	i	i	-27.0	i	i	i
Cc1nnc(NC(=O)CSc2ccccc2N)s1	i	-0.07	i	i	i	-11.3	nt	nt	nt
CC(C)Cn1c(-c2ccccc2)nc2ccccc2c1=O	i	-3.54	i	i	i	-9.7	nt	nt	nt
Cc1cc(OC(C)C(=O)N2C[C@H]3C[C@@H](C2)c2cccc(=O)n2C3)c2c(C)c(C)c(=O)oc2c1 (stereo not given in full)	i	0	i	i	i	-4.9	nt	nt	nt
Cc1ccc(S(=O)(=O)/N=C2/NC(=O)/C(=C/c3ccncc3)S2)cc1	nt	-3.48	i	i	i	-6.7	nt	nt	nt
COc1ccc(C(=O)c2coc3ccc(O)c(CN4CCCC4)c23)cc1	i	-1.41	i	i	i	-15.0	nt	nt	nt
COc1ccc(/C=C/C(=O)Nc2ccccc2C(=O)N2CCCC2)cc1	i	-1.45	i	i	i	-14.7	nt	nt	nt
Cc1csc(=O)n1CCC(=O)OCC(=O)Nc1ncc(Cl)cc1Cl	i	-1.04	i	i	i	-10.8	nt	nt	nt
COc1ccc(F)cc1C(=O)C1CCCN(Cc2cn(C)c3ccccc23)C1 (stereo not given)	i	-2.65	i	i	i	-10.1	i	i	i

Assay outcomes as filed in PubChem.
